The text below walks through data of article PMC3931004 (The Biochemical journal, 2013).

Where only a bound is given, the exact number is not on record here.

For experiment [1], the target named is T1, PBD1 of PPIP5K1 (Homo sapiens, UniProt Q6PFW1).
T1 sequence (Q6PFW1 382-917): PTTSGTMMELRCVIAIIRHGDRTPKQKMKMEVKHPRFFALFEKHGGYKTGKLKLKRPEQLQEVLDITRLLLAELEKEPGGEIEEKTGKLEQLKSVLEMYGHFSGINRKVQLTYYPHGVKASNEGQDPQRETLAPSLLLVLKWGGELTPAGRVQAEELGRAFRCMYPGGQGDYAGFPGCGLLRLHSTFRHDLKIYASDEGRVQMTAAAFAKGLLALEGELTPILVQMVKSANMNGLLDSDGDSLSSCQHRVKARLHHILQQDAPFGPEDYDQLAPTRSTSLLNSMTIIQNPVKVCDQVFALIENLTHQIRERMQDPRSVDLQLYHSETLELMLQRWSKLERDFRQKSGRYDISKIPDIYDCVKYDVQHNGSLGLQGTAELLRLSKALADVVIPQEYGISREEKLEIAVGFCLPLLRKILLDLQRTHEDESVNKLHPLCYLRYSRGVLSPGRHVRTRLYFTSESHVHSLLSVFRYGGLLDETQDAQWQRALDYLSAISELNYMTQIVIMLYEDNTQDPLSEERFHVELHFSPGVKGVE
The experiment in a line: SPR ligand competition: PBD1 binding to vesicular PtdIns. The settings on record: for fold lower affinity for PBD1 than InsP6 and 5-InsP7: from IC50 values.

Experiment [2] has as its target SIN1^PH (Homo sapiens, UniProt Q9BPZ7). The experiment can be described thus: SPR ligand competition: SIN1^PH binding to vesicular PtdIns.
Experiment [3] addresses Akt^PH (human recombinant AKT1) (Homo sapiens, UniProt P31749). The experiment can be described thus: SPR ligand competition: Akt binding to vesicular PtdIns.
In experiment [4] the target is T2, GRP1^PH (Mus musculus, UniProt O08967).
T2 sequence (O08967 261-387 limits assumed): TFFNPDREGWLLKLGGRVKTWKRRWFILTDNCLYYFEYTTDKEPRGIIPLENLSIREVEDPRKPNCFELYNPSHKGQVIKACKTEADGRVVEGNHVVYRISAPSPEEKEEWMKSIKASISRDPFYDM
The experiment can be described thus: SPR ligand competition: GRP1^PH association with PtdIns. The class given is binding. The following applies: Supplementary Figure S2. Summed up:
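GRP1 PH domain expressed in E. coli BL21(DE3) at 37 °C in ampicillin LB, induced overnight at 25 °C with 1 mM IPTG at D600 0.6, lysed in imidazole-containing Hepes pH 8 buffer. SPR: protein injected at 5 μl/min over immobilized PtdIns(3,4,5)P3-containing lipid vesicles in 100 mM KCl, 10 mM NaH2PO4, 1 mM MgCl2, 25 mM Hepes pH 7.2. Signal corrected against control vesicles lacking the phosphoinositide.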

The test system of experiment [5] is NIH 3T3 cells. The experiment can be described thus: [3H]inositol lipid and inositol phosphate levels in NIH 3T3 cells by HPLC. The class given is cell-based. An outline of the steps:
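NIH 3T3 cells in DMEM with 10 % FBS and 1 mM pyruvate (37 °C, 5 % CO2), [3H]inositol-labelled, serum-starved 3 h in Hepes-buffered saline-glucose medium pH 7.4. Treatment: vehicle or PDGF for 5 min, or fresh medium with or without 0.2 M sorbitol. Reactions quenched; lipids or inositol phosphates extracted and quantified by HPLC as % of total. PDGF data: mean ± S.E.M., three experiments.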

For experiment [6], the system named is mouse embryo fibroblasts. The following applies: 5 min stimulation with IGF-1, serum starved overnight; cited from earlier work.
Setting [7] is: 30 min hyperosmotic stress, 0.2 M sorbitol.

Chain of SIN1^PH (Q9BPZ7 358-522): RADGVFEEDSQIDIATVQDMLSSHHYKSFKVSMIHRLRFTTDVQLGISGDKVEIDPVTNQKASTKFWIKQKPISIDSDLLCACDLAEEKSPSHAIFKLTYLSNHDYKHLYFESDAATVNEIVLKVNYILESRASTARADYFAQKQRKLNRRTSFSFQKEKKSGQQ
Chain of Akt^PH (human recombinant AKT1) (P31749 5-108 limits assumed): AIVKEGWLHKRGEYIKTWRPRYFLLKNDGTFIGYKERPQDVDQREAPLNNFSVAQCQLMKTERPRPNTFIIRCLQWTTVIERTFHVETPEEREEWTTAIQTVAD

In the case of `O=P(O)(O)O[C@@H]1[C@@H](OP(=O)(O)O)[C@@H](OP(=O)(O)O)[C@@H](OP(=O)(O)OP(=O)(O)O)[C@H](OP(=O)(O)O)[C@H]1OP(=O)(O)O` [1-InsP7], the half-maximal inhibitory concentration (IC50) in experiment [1] is 43 µM; in experiment [2] it was more than 100 µM; in experiment [3], 45 µM. Moreover, the “fold lower affinity for PBD1 than InsP6 and 5-InsP7” value in experiment [1] was 6–7 fold.

As to `O=P(O)(O)O[C@H]1[C@@H](OP(=O)(O)O)[C@H](OP(=O)(O)O)[C@@H](OP(=O)(O)OP(=O)(O)O)[C@H](OP(=O)(O)O)[C@H]1OP(=O)(O)O` [5-InsP7], the IC50 was 5 µM in experiment [1], 3.7 µM in experiment [2] and 7 µM in experiment [3]. In addition, the “inhibition of GRP1^PH association with PtdIns(3,4,5)P3, relative potency” value in experiment [4] was “only marginally more potent than InsP6”.

On to `O=P(O)(O)O[C@H]1[C@H](OP(=O)(O)O)[C@@H](OP(=O)(O)O)[C@H](OP(=O)(O)O)[C@@H](OP(=O)(O)O)[C@H]1OP(=O)(O)O` [InsP6], for which the IC50 stood at 7 µM in experiment [1], 6 µM in experiment [2] and 14 µM in experiment [3].

As for `O=P(O)(O)O[C@@H]1[C@@H](OP(=O)(O)O)[C@H](OP(=O)(O)OP(=O)(O)O)[C@@H](OP(=O)(O)O)[C@H](OP(=O)(O)OP(=O)(O)O)[C@@H]1OP(=O)(O)O` [InsP8, bis-diphosphoinositol tetrakisphosphate], the 50% inhibitory concentration (IC50) was 32 µM in experiment [1], more than 100 µM in experiment [2] and more than 50 µM in experiment [3]. In addition, in experiment [1], the “fold lower affinity for PBD1 than InsP6 and 5-InsP7” value is reported as 6–7 fold.

On to `OC[C@@H](O)[C@@H](O)[C@H](O)[C@@H](O)CO` [sorbitol], for which, in experiment [5] (setting [7]), the “elevation of PtdIns(3,4,5)P3 levels” value came out at 4.5 fold and the “increase in InsP8 concentration” value turned out to be 4.5 fold.

For IGF-1: insulin-like growth factor 1, the “increase in levels of InsP6 and InsP7” value in experiment [6] is recorded as 2 fold.

As to PDGF, the “increase in levels of PtdIns(3,4,5)P3” value in experiment [5] (5 min stimulation with 50 ng/ml PDGF, 3 h serum starved) is 2 fold.

The term IC50 denotes the concentration that inhibits the measured activity by half.
